Drawing on ChEMBL document CHEMBL3860061, “A Novel Parkinson's Disease Drug Candidate with Potent Anti-neuroinflammatory Effects through the Src Signaling Pathway” (J Med Chem, 2016), this text covers Activity, inhibition and Drug uptake for 1 molecule.

Data set [1] has as its system Mus musculus. Description: Antineuro-inflammatrory activity in MPTP/probenecid-induced chronic C57/BL mouse Parkinson's disease model assessed as decrease in TNF-alpha level in midbrain at 10 to 20 mg/kg dosed once daily for 7 weeks post 10 doses of MPTP/probenecid for 5 weeks measured after last MPTP/probenecid dose by ELISA. The class given is functional, organism-based. The method, boiled down:
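Male C57/BL mice (22–25 g) received 10 doses of MPTP hydrochloride (25 mg/kg in saline, s.c.) plus probenecid (250 mg/kg in DMSO, i.p.) over 5 weeks. Only mice failing the rotarod afterwards were randomised to agent (5, 10, 20 mg/kg) or L-DOPA 20 mg/kg in 0.5% CMC-Na, once daily for 7 weeks. Midbrain lysate in non-denaturing buffer with protease inhibitor; IL-1β or TNF-α by ELISA, n = 6.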
For orientation: In an ELISA, binding on a coated surface is turned into a signal by an enzyme label.

For data set [2], the system named is Mus musculus. Description: Increase in dopamine level in striatum of MPTP/probenecid-induced chronic C57/BL mouse Parkinson's disease model at 10 to 20 mg/kg dosed once daily for 7 weeks post 10 doses of MPTP/probenecid for 5 weeks measured after last MPTP/probenecid dose by HPLC analysis. The class given is functional, organism-based. The procedure, abridged:
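Chronic model: 10 doses of MPTP·HCl (25 mg/kg s.c.) with probenecid (250 mg/kg i.p.) over 5 weeks. Rotarod-impaired mice then dosed with agent (5–20 mg/kg) or L-DOPA 20 mg/kg daily for 7 weeks. Striatum extracted in 0.6 N perchloric acid with phosphate/citrate/EDTA buffer; dopamine by HPLC, n = 8.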

The subject of data set [3] is Mus musculus. Put plainly: In vivo inhibition of Src in MPTP/probenecid-induced chronic C57/BL mouse Parkinson's disease model assessed as effect on PTEN expression level in midbrain at 5 to 20 mg/kg co-administered with L-DOPA once in a day for 7 weeks post 10 doses of MPTP for 5 weeks by Western blot analysis. The class given is functional, organism-based. Background: A western blot detects proteins with antibodies after separation by electrophoresis.

The test system of data set [4] is Mus musculus. Description: In vivo inhibition of Src in MPTP/probenecid-induced chronic C57/BL mouse Parkinson's disease model assessed as effect on PTEN expression level in midbrain at 5 to 20 mg/kg dosed once daily for 7 weeks post 10 doses of MPTP/probenecid for 5 weeks by iTRAQ-labelled 2D-LC/MS/MS analysis. The class given is functional, organism-based.
The subject of data set [5] is Mus musculus. Put plainly: Effect on ARHGAP21 protein expression level in midbrain of MPTP/probenecid-induced chronic C57/BL mouse Parkinson's disease model at 5 to 20 mg/kg dosed once daily for 7 weeks post 10 doses of MPTP/probenecid for 5 weeks by iTRAQ-labelled 2D-LC/MS/MS analysis. The class given is functional, organism-based.
Data set [6] deals with Mus musculus. Description: Antineuro-inflammatrory activity in alpha-syn A53T transgenic B6C3H mouse assessed as decrease in TNF-alpha level in midbrain at 10 to 20 mg/kg dosed once daily for 12 consecutive weeks by ELISA. The class given is functional, organism-based. The procedure, abridged:
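Male B6;C3H mice expressing mutant α-syn (A53T), from 4 months old, given agent (5, 10, 20 mg/kg) or L-DOPA 20 mg/kg in 0.5% CMC-Na once daily for 12 weeks. Wild-type controls received vehicle. Midbrain homogenised in non-denaturing lysis buffer with protease inhibitor; IL-1β or TNF-α measured by ELISA, n = 6, mean ± SD.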

Data set [7] relates to Mus musculus. Put plainly: Neuroprotective activity in alpha-syn A53T transgenic B6C3H mouse assessed as improvement in motor behavior at 5 to 20 mg/kg dosed once daily for 12 consecutive weeks by rotarod test. The class given is functional, organism-based. The method, boiled down: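 Male B6;C3H mice overexpressing mutant alpha-syn (A53T), housed on a 12-h light/dark cycle at 24 °C and 60% humidity, were acclimatised for 1 week. Daily dosing ran 12 consecutive weeks from 4 months of age. Wild-type mice received 0.5% CMC-Na, and L-DOPA 20 mg/kg was the reference. Rotarod ran at 14 rpm for up to 120 s, recording latency to first fall. Each mouse had three trials with 1 h rest between them. n = 15; mean ± SD.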
Background: The rotarod test checks motor coordination on a turning rod.

The subject of data set [8] is Mus musculus. Description: Antineuro-inflammatrory activity in MPTP-induced subacute C57/BL mouse Parkinson's disease model assessed as decrease in IL-1beta levels in midbrain at 10 to 20 mg/kg […] dosed 30 mins prior to each MPTP injection for 5 days and administered continuously for 7 days post last MPTP dose measured on day 12 post last dose by ELISA. The class given is functional, organism-based. The method, boiled down: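 Male C57/BL mice (22–25 g) received MPTP hydrochloride 30 mg/kg i.p. daily for 5 days. Test agent (5, 10, 20 mg/kg) or L-DOPA 20 mg/kg, suspended in 0.5% CMC-Na, given 30 min before each MPTP injection, then continued for 7 more days. On day 12 the midbrain was homogenised in non-denaturing lysis buffer with protease inhibitor and IL-1β or TNF-α measured by ELISA, n = 6, mean ± SD.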

Data set [9] has as its system Mus musculus. Description: Neuroprotective activity in MPTP-induced subacute C57/BL mouse Parkinson's disease model assessed as improvement in motor behavior at 5 to 20 mg/kg […] dosed 30 mins prior to each MPTP injection for 5 days and administered continously for 7 days post last MPTP dose by pole test. The class given is functional, organism-based. The method, boiled down:
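Sub-acute MPTP model (30 mg/kg i.p. × 5 days) in male C57/BL mice. Agent (5–20 mg/kg) or L-DOPA 20 mg/kg given 30 min before each injection and for 7 days after. Rotarod at 14 rpm, up to 120 s, fall latency over three trials 1 h apart. Pole test: 50 cm pole, descent scored 1–5, two trials 1 h apart, pre-trained. n = 15.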

Data set [10] deals with Mus musculus. Put plainly: Neuroprotective activity in MPTP/probenecid-induced chronic C57/BL mouse Parkinson's disease model assessed as improvement in motor behavior at 5 to 20 mg/kg dosed once daily for 7 weeks post 10 doses of MPTP/probenecid for 5 weeks measured after last MPTP/probenecid dose by rotarod test. The class given is functional, organism-based. The method, boiled down: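 Chronic MPTP/probenecid model (10 doses over 5 weeks), then agent (5–20 mg/kg) or L-DOPA 20 mg/kg daily for 7 weeks. Rotarod at 14 rpm, up to 120 s, fall latency from three trials 1 h apart. Pole test: gauze-wrapped 50 cm pole, descent scored 1–5, two trials 1 h apart after pre-training. n = 15.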

The nature of data set [11]: Drug uptake in ICR mouse plasma at 50 mg/kg, ig after 5 mins by LC/MS/MS analysis. The class given is ADME, organism-based. The conditions noted are these: in vivo, po.
The subject of data set [12] is Mus musculus. Description: Antineuro-inflammatrory activity in MPTP-induced subacute C57/BL mouse Parkinson's disease model assessed as decrease in TNF-alpha levels in midbrain at 10 to 20 mg/kg […] dosed 30 mins prior to each MPTP injection for 5 days and administered continuously for 7 days post last MPTP dose measured on day 12 post last dose by ELISA. The class given is functional, organism-based.

The test system of data set [13] is Mus musculus. Put plainly: Nephrotoxicity in ICR mouse at 250 to 1000 mg/kg administered through oral gavage for 14 consecutive days. The class given is toxicity, organism-based. The following applies: in vivo. The procedure, abridged: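 Mice dosed by oral gavage at 250, 500 and 1000 mg/kg for 14 consecutive days. General condition monitored throughout; liver and kidney clinical chemistry assessed.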

For data set [14], the system named is Mus musculus. Description: Effect on ARHGAP21 protein expression level in midbrain of MPTP/probenecid-induced chronic C57/BL mouse Parkinson's disease model at 5 to 20 mg/kg dosed once daily for 7 weeks post 10 doses of MPTP/probenecid for 5 weeks by Western blot analysis. The class given is functional, organism-based.

Activity calls are given as the source filed them. No cut-off for these calls is given here.

For `COc1cc(OC)c(CN[C@@H](CO)C(=O)O)c(OC)c1`, the outcome in data set [1], in [2], in data set [5], in [6], in [7] and in data set [8] was Active. Besides, the outcome in data set [9], in [10], in data set [12] and in data set [14] was Active. The inhibition result in data set [3] and in data set [4] was “Active” each time. Besides, the Drug uptake entry in data set [11] is “Active”. In addition, the Activity result in [13] is “Non-Toxic”.
